Numbering of substitutions follows the chain as printed. Names and notes keep the numbering of the source.
What was measured:
[1] = molecular target: T1, Acb2 (Pseudomonas phage PaMx33, UniProt A0A1C8HPQ3); assay: HPLC assay of cyclic dinucleotide sequestering by Acb2; format: binding; details: 40 μM Acb2 pre-incubated with 4 μM cyclic dinucleotide
[2] = molecular target: T1, Acb2; assay: Isothermal titration calorimetry; format: binding
[3] = molecular target: T1, Acb2; assay: Native-PAGE assay of Acb2 with cyclic dinucleotides; format: binding; details: Acb2 14.3 μM, cyclic dinucleotide 1.8-7.2 μM
Outline: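 Purified Acb2 (14.3 μM) preincubated 10 min at 18°C with cyclic dinucleotide at 1.8, 3.6 or 7.2 μM. Mixtures resolved on 5% native polyacrylamide gels and stained with Coomassie blue.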

[4] = molecular target: Acb2 K26A (Pseudomonas phage PaMx33, UniProt A0A1C8HPQ3, K26A); assay: ITC / native PAGE binding of 3’,3’-cGAMP to Acb2 K26A mutant; details: ITC and native PAGE
[5] = molecular target: Acb2 Y11A (Pseudomonas phage PaMx33, UniProt A0A1C8HPQ3, Y11A); assay: ITC / native PAGE binding of 3’,3’-cGAMP to Acb2 Y11A mutant; details: ITC and native PAGE
[6] = test system: Acb2 homolog from E. coli phage T4 (gene vs.4); details: cited from earlier work
[7] = molecular target: CapV (Pseudomonas aeruginosa, UniProt P0DX85); assay: Fluorogenic biochemical assay for CapV phospholipase activity; parameters: species or system P. aeruginosa BWHPSA011 (Pa011); details: 3’,3’-cGAMP 0.025-0.8 μM, other cyclic dinucleotides 0.8 μM
[8] = molecular target: the molecule itself; assay: crystal structure
[9] = test system: Pa011 CBASS immunity; assay: Plaque assays with PaMx41 phage on Pa011 WT; format: cell-based, Pseudomonas aeruginosa; details: variant overexpressed in Pa011 WT, in the presence of CBASS
Outline: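 gp24 variants expressed episomally from arabinose-inducible, gentamicin-selected pHERD30T in Pa011 WT and ΔCBASS. Overnight culture (150 μl) mixed with top agar on LB agar. Phage lysate 10-fold serially diluted and spotted (2 μl) onto the solidified top agar; plates incubated at 37°C and titre read from plaques.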

[10] = molecular target: T2, Cap2 (Pseudomonas aeruginosa, UniProt P0DX87); assay: Gel filtration assay of Acb2 with Cap2; format: binding, P. aeruginosa BWHPSA011 (Pa011); details: molar ratio 5:1
T2 sequence (P0DX87 1-543): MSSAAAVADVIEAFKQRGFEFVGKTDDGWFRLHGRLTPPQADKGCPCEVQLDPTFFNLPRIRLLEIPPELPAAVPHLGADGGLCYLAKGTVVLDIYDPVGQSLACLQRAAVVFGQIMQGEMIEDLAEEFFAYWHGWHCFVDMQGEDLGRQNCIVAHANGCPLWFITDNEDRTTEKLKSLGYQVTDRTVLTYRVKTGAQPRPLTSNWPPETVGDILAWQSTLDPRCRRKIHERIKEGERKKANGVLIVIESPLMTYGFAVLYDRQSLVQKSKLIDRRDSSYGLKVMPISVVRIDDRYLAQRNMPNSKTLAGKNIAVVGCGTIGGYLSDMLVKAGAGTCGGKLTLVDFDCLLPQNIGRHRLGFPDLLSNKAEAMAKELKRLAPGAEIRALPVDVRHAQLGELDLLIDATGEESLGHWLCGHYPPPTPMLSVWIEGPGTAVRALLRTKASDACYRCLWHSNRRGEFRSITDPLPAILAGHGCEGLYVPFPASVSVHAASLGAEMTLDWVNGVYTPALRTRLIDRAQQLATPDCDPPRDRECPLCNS
Outline: (§1)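 Acb2 (E. coli BL21(DE3), 0.2 mM IPTG at OD600 0.8, 18°C 12 h; Ni-NTA, tag removed with Ulp1, Superdex-200) incubated with His-tagged partner protein at 5:1 molar ratio overnight on ice. Gel filtration was on Superdex-200 increase 10/300 GL in 10 mM Tris–HCl pH 8.0, 200 mM NaCl, 5 mM DTT at 0.5 mL/min. Fractions were analysed by SDS-PAGE with Coomassie staining.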

[11] = molecular target: T3, CapV (Pseudomonas aeruginosa, UniProt P0DX85); assay: Gel filtration assay of Acb2 with CapV; format: binding, P. aeruginosa BWHPSA011 (Pa011); details: molar ratio 5:1
T3 sequence (P0DX85 whole entry, looked up): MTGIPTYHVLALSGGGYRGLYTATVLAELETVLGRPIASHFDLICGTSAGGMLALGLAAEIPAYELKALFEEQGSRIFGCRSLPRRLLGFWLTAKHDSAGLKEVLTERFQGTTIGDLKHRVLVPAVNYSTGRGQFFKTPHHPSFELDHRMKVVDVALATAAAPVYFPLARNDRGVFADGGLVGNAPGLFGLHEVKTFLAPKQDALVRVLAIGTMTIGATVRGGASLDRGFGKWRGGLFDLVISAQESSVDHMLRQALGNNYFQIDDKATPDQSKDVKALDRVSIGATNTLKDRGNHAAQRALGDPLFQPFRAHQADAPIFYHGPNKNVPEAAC
Outline: as §1

[12] = molecular target: T4, CdnA (Pseudomonas aeruginosa, UniProt P0DX86); assay: Gel filtration assay of Acb2 with CdnA; format: binding, P. aeruginosa BWHPSA011 (Pa011); details: molar ratio 5:1
T4 sequence (P0DX86 1-380): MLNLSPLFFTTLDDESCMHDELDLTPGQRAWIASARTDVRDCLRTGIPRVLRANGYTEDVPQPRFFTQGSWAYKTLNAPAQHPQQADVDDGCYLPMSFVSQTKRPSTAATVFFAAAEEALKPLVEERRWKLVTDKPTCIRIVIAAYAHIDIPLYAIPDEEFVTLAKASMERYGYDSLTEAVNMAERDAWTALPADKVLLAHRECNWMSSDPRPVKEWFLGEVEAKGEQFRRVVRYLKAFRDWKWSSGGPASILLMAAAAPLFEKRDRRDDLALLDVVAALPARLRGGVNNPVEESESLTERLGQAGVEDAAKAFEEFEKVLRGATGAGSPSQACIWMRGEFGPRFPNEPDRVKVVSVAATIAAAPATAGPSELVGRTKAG
Outline: as §1

[13] = test system: 3’,3’-cGAMP levels in phage-infected Pa011 cells; assay: Intracellular 3’,3’-cGAMP measurements by ELISA in phage-infected Pa011 cells; format: cell-based, Pseudomonas aeruginosa; details: overexpression in phage-infected Pa011 WT cells
[14] = molecular target: T5, CdnA-Cap2 complex (Pseudomonas aeruginosa, UniProt P0DX86+P0DX87, C105A/C479A); assay: Gel filtration assay of Acb2 with CdnA-Cap2 complex; format: binding, P. aeruginosa BWHPSA011 (Pa011); details: molar ratio 5:1
T5 sequence (P0DX86 1-380): T4 sequence (P0DX86 1-380)
T5 sequence (P0DX87 1-543 C105A/C479A): T2 sequence (P0DX87 1-543) with C105A, C479A
Outline: as §1

[15] = molecular target: T3, CapV; assay: Fluorogenic biochemical assay for CapV phospholipase activity; parameters: species or system P. aeruginosa BWHPSA011 (Pa011); details: Acb2 or mutant 32 μM preincubated with 0.8 μM 3’,3’-cGAMP for 10 minutes

Sequence of Acb2 Y11A (A0A1C8HPQ3 whole entry Y11A): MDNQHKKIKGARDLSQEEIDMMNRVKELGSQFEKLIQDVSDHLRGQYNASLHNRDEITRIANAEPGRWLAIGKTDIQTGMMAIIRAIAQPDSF
Sequence of Acb2 K26A (A0A1C8HPQ3 whole entry K26A): as the sequence (A0A1C8HPQ3 whole entry Y11A) above, with A11Y, K26A counted along it

With Nc1ncnc2c1ncn2[C@@H]1O[C@@H]2COP(=O)(O)O[C@H]3[C@@H](O)[C@H](n4cnc5c(N)ncnc54)O[C@@H]3COP(=O)(O)O[C@H]2[C@H]1O [c-di-AMP] the “sequestering of cyclic dinucleotide by Acb2 (HPLC)” value (“sequestering of cyclic dinucleotide” for short) [1] was “sequester” and the Kd [2] was about 66 nM.

With Nc1ncnc2c1ncn2[C@@H]1O[C@@H]2COP(=O)(O)O[C@H]3[C@@H](O)[C@H](n4ccc(=O)[nH]c4=O)O[C@@H]3COP(=O)(O)O[C@H]2[C@H]1O [3’,3’-c-UMP-AMP] the Kd [2] was about 97 nM.

For Nc1nc2c(ncn2[C@@H]2O[C@@H]3COP(=O)(O)O[C@H]4[C@@H](O)[C@H](n5ccc(=O)[nH]c5=O)O[C@@H]4COP(=O)(O)O[C@H]3[C@H]2O)c(=O)[nH]1 [3’,3’-c-UMP-GMP], the Kd [2] was about 524 nM.

In the case of Nc1nc2c(ncn2[C@@H]2O[C@@H]3COP(=O)(O)O[C@H]4[C@@H](O)[C@H](n5cnc6c(N)ncnc65)O[C@@H]4COP(=O)(O)O[C@H]3[C@H]2O)c(=O)[nH]1 [3’,3’-cGAMP], the “shift of purified Acb2 protein in native gel” value [3] is reported as “significant shift”, the “binding of 3’,3’-cGAMP to Acb2 K26A in vitro” value [4] is reported as “abolished” and the “sequestering of cyclic dinucleotide” value [1] is reported as “depletes detectable”. The “binding of 3’,3’-cGAMP to Acb2 Y11A in vitro” value [5] was “abolished”, the Kd [2] was about 87 nM and the Kd [6] was about 30 nM. For the same molecule, the “activation of CapV phospholipase activity” value [7] was “activated”.

For O=c1ccn([C@@H]2O[C@@H]3COP(=O)(O)O[C@H]4[C@@H](O)[C@H](n5ccc(=O)[nH]c5=O)O[C@@H]4COP(=O)(O)O[C@H]3[C@H]2O)c(=O)[nH]1 [3’,3’-c-di-UMP], the Kd [2] was about 99 nM.

In the case of Nc1nc2c(ncn2[C@@H]2O[C@@H]3COP(=O)(O)O[C@H]4[C@@H](O)[C@H](n5cnc6c(=O)[nH]c(N)nc65)O[C@@H]4COP(=O)(O)O[C@H]3[C@H]2O)c(=O)[nH]1 [c-di-GMP], the “sequestering of cyclic dinucleotide” value [1] is reported as “very weak sequestering effect”.

B1: Acb2 (anti-CBASS 2) from phage PaMx33 (natural protein, Pseudomonas aeruginosa phage PaMx33, UniProt A0A1C8HPQ3 1-93, looked up)
chain: MDNQHKKIKGYRDLSQEEIDMMNRVKELGSQFEKLIQDVSDHLRGQYNASLHNRDEITRIANAEPGRWLAIGKTDIQTGMMAIIRAIAQPDSF
With B1 the “stoichiometry N” value [8] was 6.

B2: long gp24: 94 a.a. version of PaMx41 gp24 (orf24 X37Q), named Acb2 hereafter (protein)
chain: B1 chain
modifications: left off: His6-SUMO, end not stated, cleaved
With B2 the “increase of PaMx41 WT phage titer” value [9] was ≥ 4 orders of magnitude.

B3: Acb2: phage anti-CBASS protein 2, purified from the naturally CBASS-resistant PaMx33 phage; hexameric cyclic dinucleotide sponge (protein)
chain: B1 chain
modifications: left off: His6-SUMO, end not stated, cleaved
With B3 the “binding of Acb2 to purified Cap2” value [10] was “did not bind”, the “binding of Acb2 to purified CapV” value [11] was “did not bind” and the “binding of Acb2 to purified CdnA” value [12] was “did not bind”. For the same molecule, the “effect on detectable 3’,3’-cGAMP levels” value [13] was “reduced”, the “binding of Acb2 to the CdnA-Cap2 complex” value [14] was “did not bind” and the “effect on 3’,3’-cGAMP-activated CapV activity” value [15] was “abrogated”.

— PMC9975087 (Cell, 2023)
